Bounds are passed on as bounds.

This assay deals with Dermatophagoides pteronyssinus. The assay is described as follows: Pesticidal activity against Dermatophagoides pteronyssinus after 24 hrs. Format: functional, organism-based. The gist of the method: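 D. pteronyssinus reared on 90% yeast powder/10% beard shavings at 25 °C, 75% RH, dark. Compounds in absolute EtOH dried 24 h on 2 cm2 well bottoms; rims glued. 100 mites per well, 24 h at 25 °C, 75% RH, dark. Dead = no movement when prodded. Abbott-corrected mortality; EC50 by linear regression. Seven 2-fold dilutions, 0.01–0.640 g/m2, triplicate, repeated after one week.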
The compound `Cc1ccc2oc(=O)ccc2c1` came in with an EC50 of 0.04 g/m2. With `O=C(OCc1ccccc1)c1cccc(O)c1` the figure was 0.495 g/m2; with `O=C(OCc1ccccc1)c1ccc(=O)oc1` [BENZYL COUMALATE], 0.495 g/m2; with `O=c1ccc2ccc(O)cc2o1` [UMBELLIFERONE], above 1.5 g/m2. To `O=c1ccc2ccccc2o1` [COUMARIN] belongs 0.032 g/m2; to `O=C1CCOc2ccccc21` [CHROMANONE], 0.07 g/m2; to `O=c1ccoc2ccccc12` [CHROMONE], 0.037 g/m2.

In the case of `O=C(OCc1ccccc1)c1ccccc1` [BENZYL BENZOATE], the EC50 came to 0.025 g/m2.

Take `O=Cc1cc(C(=O)OCc2ccccc2)ccc1O`: the EC50 was 0.242 g/m2.

`O=C(OCc1ccccc1)c1ccccc1O` [BENZYL SALICYLATE]: the EC50 is on record as 0.025 g/m2. `O=C1CC(c2ccccc2)Oc2ccccc21` (stereo unspecified) [FLAVANONE]: the EC50 came out at 0.09 g/m2. To `O=C(OCc1ccccc1)c1cc(=O)c2ccccc2o1` belongs 0.495 g/m2; to `O=c1cc(-c2ccccc2)oc2ccccc12` [FLAVONE], 0.5 g/m2; to `O=C(OCc1ccccc1)c1cccc2oc(=O)ccc12`, 0.495 g/m2.

Turning to `Oc1ccccc1CCCc1ccccc1` [CHALCANE], the EC50 worked out at 0.31 g/m2. To `c1ccc(C2CCc3ccccc3O2)cc1` (stereo unspecified) [FLAVANE] belongs 0.15 g/m2; to `O=C(OCc1ccccc1)c1ccc(O)cc1`, 0.495 g/m2; to `O=C(OCc1ccccc1)c1ccc2oc(=O)ccc2c1`, 0.495 g/m2.

Regarding `O=C(/C=C/c1ccccc1)OCc1ccccc1` [BENZYL CINNAMATE], the EC50 was found to be 0.18 g/m2. For `O=c1cc(O)c2ccccc2o1` [4-HYDROXYCOUMARINS], the EC50 is listed as above 1.5 g/m2.

In the case of `O=C(OCc1ccccc1)c1cc2ccccc2oc1=O`, the EC50 is listed as 0.28 g/m2.

(Values after ChEMBL document CHEMBL1146519, “Acaricidal activity of tonka bean extracts. Synthesis and structure-activity relationships of bioactive derivatives” (J Nat Prod, 2003).)
